Assay results gathered from unrelated publications.
Compare with care: the assays were run in different laboratories.
Target: Dual specificity mitogen-activated protein kinase kinase 5 (MAP2K5, Homo sapiens, UniProt Q13163)
One construct used (Q13163 1-448): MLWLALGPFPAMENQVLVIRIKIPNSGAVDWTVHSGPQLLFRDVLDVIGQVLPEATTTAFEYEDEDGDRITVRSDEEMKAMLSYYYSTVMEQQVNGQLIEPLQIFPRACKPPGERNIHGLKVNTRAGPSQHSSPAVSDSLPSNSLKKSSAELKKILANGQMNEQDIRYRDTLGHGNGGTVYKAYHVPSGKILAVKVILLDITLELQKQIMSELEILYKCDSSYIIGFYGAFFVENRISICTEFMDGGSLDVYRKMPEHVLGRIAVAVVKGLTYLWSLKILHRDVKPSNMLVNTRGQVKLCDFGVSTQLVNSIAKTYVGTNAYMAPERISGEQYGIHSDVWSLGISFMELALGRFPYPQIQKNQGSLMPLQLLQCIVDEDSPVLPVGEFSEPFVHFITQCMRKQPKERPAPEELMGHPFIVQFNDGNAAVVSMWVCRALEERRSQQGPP

Structure (SMILES) | test | conditions | remaining binding
C[C@@H]1CCN(c2nccc(-c3cnn4ncccc34)n2)C1 | binding | 1 µM | 71%
N#Cc1ccc(Nc2ccc3[nH]c(=O)[nH]c3c2)c(Cl)c1 | cell-free assay, competition with immobilised ligand | 1 µM | 100%
Cc1cnn2ncc(-c3ccnc(N(C)C)n3)c2c1 | binding | 1 µM | 78%
COc1cnc(Nc2cccc(S(N)(=O)=O)c2)nc1N1CCN(c2ccccc2)CC1 | binding, competition with immobilised ligand | 1 µM | 84%
O=C(c1ccc(Nc2ncc(Cl)c(-c3ccc(Cl)s3)n2)cc1)N1CCC(N2CCCC2)CC1 | binding, competition with immobilised ligand | 1 µM | 0.85%
N[C@@H]1CCN(c2nccc(-c3cnn4ncccc34)n2)C1 | binding | 1 µM | 97%
C[C@@H](c1ccc(-n2cnc3c(N)ncnc32)cc1)N1CCc2nn(C)c(Cc3ccccc3)c2C1=O | binding, competition with immobilised ligand | 0.1 µM | 40%
NS(=O)(=O)c1cc(NC(=O)Cc2ccccc2)ccc1Oc1cccc(Cl)c1 | cell-free assay, competition with immobilised ligand | 1 µM | 88%
CC1CCCN1c1nccc(-c2cnn3ncccc23)n1 (stereo not shown) | binding | 1 µM | 100%
O=C(Nc1c[nH]nc1C(=O)NC1CCNCC1)c1cc(F)cc(F)c1 | binding, competition with immobilised ligand | 1 µM | 100%
F[C@@H]1CCN(c2nccc(-c3cnn4ncccc34)n2)C1 | binding | 1 µM | 100%
COc1ncc2cc3ccccc3nc2c1C#N | cell-free assay, competition with immobilised ligand | 5 µM | 94%
Cc1noc([C@H]2C[C@@H](c3ccc(C(F)(F)F)cc3)CN(C(=O)N3CCS(=O)(=O)C3)C2)n1 | cell-free assay, competition with immobilised ligand | 1 µM | 78%
FC(F)(F)Oc1cccc(-c2cnc3ccc(-c4ccncc4)nn23)c1 | cell-free assay, competition with immobilised ligand | 5 µM | 35%
CN1CCN(c2cnc3c(C4CCN(C(=O)c5ccc(OC(F)(F)F)cc5N)CC4)ncnc3c2)CC1 | cell-free assay, competition with immobilised ligand | 1 µM | 86%
CN(CCCC(F)(F)F)c1nccc(-c2cnn3ncccc23)n1 | binding | 1 µM | 100%
Cc1c[nH]c2nccc(Oc3c(F)cc(Nc4cc(Cl)nc(N)n4)cc3F)c12 | cell-free assay, competition with immobilised ligand | 0.1 µM | 82%
O=C(NCCCN1CCOCC1)c1ccc(Nc2nccc(-c3cc4ccccc4s3)n2)cc1 | binding, competition with immobilised ligand | 1 µM | 36%
CCCCN(CCCC)C(=O)CN1C[C@H](c2cc(OC)c3c(c2)OCO3)[C@@H](C(=O)O)[C@@H]1CC(C)(C)CCC | cell-free assay, competition with immobilised ligand | 1 µM | 100%
CN(c1nccc(-c2cnn3ncccc23)n1)C1CC1 | binding | 1 µM | 100%
O=C(NCCCN1CCOCC1)c1ccc(Nc2ncc(Cl)c(-c3ccc(Cl)s3)n2)cc1 | binding, competition with immobilised ligand | 1 µM | 6.9%
O=C(O)c1cc(-c2ccc(C3CCNCC3)cc2)c2ccc(-c3ccc(C(F)(F)F)cc3)cc2c1 | cell-free assay, competition with immobilised ligand | 1 µM | 96%
